Reference: ChEMBL document CHEMBL1133567, “5-Azidoimidacloprid and an acyclic analogue as candidate photoaffinity probes for mammalian and insect nicotinic acetylcholine receptors” (J Med Chem, 2000)

Legend:
[1] = molecular target: Nicotinic acetylcholine receptor; experiment: Binding affinity for nAChR with [3H]imidacloprid in Drosophila; type: protein-complex assay, Drosophila melanogaster
[2] = Binding affinity for nAChR with [3H]nicotine in rat brain; type: tissue-based
Summary of the method: (§1)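 Competition with 5 nM [3H](-)-nicotine against varied inhibitor concentrations, using 400 µg protein from rat brain membranes or 100 µg protein from recombinant rat α4β2 membranes. Incubation 30 min at 22 °C in Tris-HCl pH 7.4 buffer with NaCl, KCl, CaCl2, MgSO4, EDTA. Stopped by filtration through polyethylenimine-soaked GF/B filters. Nonspecific binding with 5 µM (-)-nicotine.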

[3] = molecular target: Nicotinic acetylcholine receptor; experiment: Binding affinity for nAChR with [3H]imidacloprid in Myzus persicae; type: protein-complex assay
[4] = molecular target: Neuronal acetylcholine receptor subunit alpha-4 (Rattus norvegicus, UniProt P09483+P12390); experiment: Binding affinity for nAChR with [3H]-nicotine in rat alpha4 beta2 membranes; type: cell membranes; summary of the method: as §1
Neuronal acetylcholine receptor subunit alpha-4, sequence (P09483 whole entry, one chain of several): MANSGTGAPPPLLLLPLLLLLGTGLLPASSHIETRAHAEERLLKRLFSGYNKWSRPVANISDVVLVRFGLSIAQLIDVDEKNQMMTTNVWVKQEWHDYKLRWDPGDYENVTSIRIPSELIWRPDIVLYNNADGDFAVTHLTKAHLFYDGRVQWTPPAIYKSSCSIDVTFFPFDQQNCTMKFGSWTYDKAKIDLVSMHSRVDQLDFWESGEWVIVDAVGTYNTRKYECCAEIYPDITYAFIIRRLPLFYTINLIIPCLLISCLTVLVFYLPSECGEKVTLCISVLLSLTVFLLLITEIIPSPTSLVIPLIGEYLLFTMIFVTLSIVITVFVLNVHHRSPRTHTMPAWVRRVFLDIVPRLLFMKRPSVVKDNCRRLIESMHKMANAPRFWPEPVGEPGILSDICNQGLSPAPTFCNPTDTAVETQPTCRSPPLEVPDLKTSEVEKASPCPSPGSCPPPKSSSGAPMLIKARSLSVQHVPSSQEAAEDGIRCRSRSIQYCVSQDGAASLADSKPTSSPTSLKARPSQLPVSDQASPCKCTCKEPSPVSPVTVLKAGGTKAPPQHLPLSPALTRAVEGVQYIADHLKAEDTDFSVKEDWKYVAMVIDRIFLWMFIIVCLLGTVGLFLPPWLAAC

C/N=C(\NCc1ccc(Cl)nc1)N[N+](=O)[O-]
Ki [1]: 10 nM | Ki [2]: 3500 nM | Ki [3]: 12 nM

C/N=C(\NCc1cnc(Cl)c(N=[N+]=[N-])c1)N[N+](=O)[O-]
Ki [1]: 13 nM | Ki [2]: 44 nM | Ki [3]: 4.5 nM

[N-]=[N+]=Nc1cc(CN2CCNC2=N[N+](=O)[O-])cnc1Cl [5-AZIDOIMIDACLOPRID]
Ki [1]: 15 nM | Ki [2]: 44 nM | Ki [3]: 1 nM | Ki [4]: 4.4 nM

O=[N+]([O-])NC1=NCCN1Cc1ccc(Cl)nc1 [IMIDACLOPRID]
Ki [1]: 2.1 nM | Ki [2]: 290 nM | Ki [3]: 1.9 nM | Ki [4]: 50 nM
